# Apaf-1 inh – inhibitors of human Apaf-1 apoptosome; AID 489030; reconstituted apoptosome caspase-3 activity, DEVD-Rh110 fluorescence; O14727; inhibition, % at 20 µM; actives 0.71% (n = 330,000); active = inhibition of at least 40% at 20 µM
#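 Material: reconstituted apoptosome with Apaf-1, cytochrome c, caspase-9, procaspase-3, dATP. Technique: Rh110 fluorescence intensity. Buffer or medium: pH 7.5 Hepes buffer with CHAPS, BSA, DTT. Times: 30 min plus 50 min, RT.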
# SUMO HTRF inh – inhibitors of human SUMOylation (UBC9) | HTRF SUMOylation assay, SAE1/SAE2 + UBC9, in vitro | actives 0.36% (n = 290,000) | AID 2006 | P63279 | inhibition, % at 35 µM; in the data active = inhibition above about 50%, passing the limit was not always enough
# Redox H2O2 prof – compounds producing H2O2 with reducing agent – biochemical, NIH compound library profiling, artefact control for MLSCN library redox annotation, primary screen; DTT-dependent redox cycling H2O2, phenol red/HRP absorbance; 100% = 100 µM peroxide control, 0% = buffer; activation, % at 10 µM; actives 0.03% (n = 200,000);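 active = activation of at least 50% relative to the plate's high and low controls in the primary single-dose screen; inactive = activation below 50%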;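 also: compound incubated with DTT at 0.8 mM final as the reducing agent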
# GSTO1 counter – blocks human GSTO1 in RBBP9 counter-screen; inhibition, % at 5.96 µM; recombinant GSTO1, activity-based probe fluorescence polarization; actives 1.1% (n = 300,000); P78417;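 active = inhibition above the campaign mean inhibition plus 3 SD, cut at about 35% in these data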
# HKDC1 inhibitor – blocks human hexokinase HKDC1 activity; inhibition, % at 20 µM; recombinant HKDC1, G6PDH/diaphorase resazurin coupled fluorescence; actives 0.16% (n = 340,000); Q2TB90;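 active = inhibition above about 35% when tested at 20 µM, limit read from the data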
#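 test system = in-house recombinant HK5 (HKDC1) enzyme | amount = HKDC1 at 5 µg/mL | control set = DMSO-enzyme wells negative, buffer-substituted wells positive | compound = one dose of 20 µM, 1% DMSO | schedule = reaction time 90 min, room temperature, protected from light | technique = resorufin fluorescence at 613 nm | reagent = glucose with 1 mM ATP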
# GSTO1 confirm – GSTO1 (human) inhibition, confirmation; AID 2176; actives 54% (n = 2,400); shares compounds with GSTO1 counter; recombinant GSTO1, probe fluorescence polarization; inhibition, % at 5.96 µM;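 active = inhibition above the primary screen's cutoff, its mean inhibition plus 3 SD, cut at about 35% in these data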;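 also: loss of polarization as inhibitors block binding of rhodamine sulfonate ester activity probe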
# Apaf-1 inh conf – Apaf-1 inhibition, single-dose confirmed; shares compounds with Apaf-1 inh; reconstituted apoptosome, caspase-3 DEVD-Rh110 fluorescence; inhibition, % at 20 µM; actives 25% (n = 1,800); AID 504614;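 active = mean inhibition of at least 40% at 20 µM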
# Rh110 interf inh – interferes with Rh110 fluorescence, flagging false Apaf-1 inhibitors. 1,800 tested, under 10 active. shares compounds with Apaf-1 inh. Rh110 fluorescence interference, quenched caspase reaction. activation (fluorescence interference), % at 20 µM;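 active = signal rise of 40% or more at 20 µM, treated as a fluorescence artifact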
# Fluor interf inh – counter-screen for Apaf-1 inhibitors: fluorescence interference, dose response | shares compounds with Apaf-1 inh | fluorescence interference counterscreen, Apaf-1 assay format | IC50, µM | 460 tested, under 10 active | AID 588538; call rule not given here
# Numbers stand for hits; i = inactive; nt = no result given. In the library only some 1.4% were active in any assay of this set; here they are far more common.
SMILES,Apaf-1 inh,SUMO HTRF inh,Redox H2O2 prof,GSTO1 counter,HKDC1 inhibitor,GSTO1 confirm,Apaf-1 inh conf,Rh110 interf inh,Fluor interf inh
CSCC[C@H](NC(=O)C1=NN(c2c(F)c(F)cc(F)c2F)C(=O)CC1)c1nc2ccccc2[nH]1,i,i,nt,i,i,nt,nt,nt,nt
Cn1c(=O)c2cc(NCc3ccccc3)nnc2n(C)c1=O,94,i,i,81,i,i,i,i,nt
C[n+]1cccc2c(Br)ccc([O-])c21,98,i,nt,41,i,i,64,i,i
COc1ccccc1-c1noc(-c2cc(OC)c(OC)c(OC)c2)n1,i,i,i,i,i,nt,nt,nt,nt
CCCC[n+]1ccn(C2=C([O-])c3ccccc3C(=O)/C2=N\S(=O)(=O)c2ccc(Br)cc2)c1,59,i,i,78,i,74,68,i,i
COc1ccc(CNC(=O)c2c(C)oc3c2C(=O)c2ccccc2C3=O)cc1,67,i,i,53,i,35,71,i,i
O=C(NNc1cc(N2CCOCC2)nc(N2CCOCC2)n1)c1ccc(Cl)c(Cl)c1,i,i,i,i,i,nt,nt,nt,nt
O=c1[nH]c(Nc2ccccc2Cl)cc2ccccc12,98,nt,nt,40,i,i,79,i,i
Nc1ncnc2c1ncn2[C@@H]1O[C@H](CNS(=O)(=O)c2cc3ccccc3s2)[C@@H](O)[C@H]1O,i,nt,nt,nt,i,nt,nt,nt,nt
CCCCOc1ccc(Br)cc1/C(C)=N/NC1=NCCN1,i,i,i,i,i,nt,nt,nt,nt
Cc1ccc(S(=O)(=O)C(C#N)c2nc3ccccc3nc2N2CCCC2)cc1 (configuration not stated),77,i,i,51,i,i,i,i,nt
CN(C)c1cccc2c1c(NS(=O)(=O)c1cn(C)cn1)nn2C,62,i,nt,54,i,i,i,i,nt
COc1ccc(NC(=O)CN2C(=O)NC(C)(C3CC3)C2=O)c(OC)c1 (configuration not stated),i,nt,nt,nt,i,nt,nt,nt,nt
CC(C#N)(NC(=O)CN1CCN(S(=O)(=O)c2ccc(Br)cc2Cl)CC1)C1CC1 (configuration not stated),i,nt,nt,nt,i,nt,nt,nt,nt
Clc1nssc1=Nc1ccc(Br)cc1,nt,i,i,nt,i,nt,nt,nt,nt
O=c1[nH]nc(CNc2ccc(O)cc2)c2ccccc12,94,i,i,82,i,i,i,i,nt
CC(=O)Nc1ccc(NC(=O)C(C)OC(=O)CCCOc2ccc(Cl)cc2C)cc1 (configuration not stated),i,nt,nt,i,i,nt,nt,nt,nt
CC(=O)Nc1ccc(S(=O)(=O)/N=C2\C(=O)c3ccccc3C([O-])=C2n2cc[n+](-c3ccccn3)c2)cc1,84,i,nt,77,i,82,76,i,i
O=C(Cc1cccs1)Nc1nnc(Cc2ccccc2)s1,i,i,i,i,i,nt,nt,nt,nt
C[C@H](NC(=O)C1CC(=O)N(c2ccc3c(c2)OCCO3)C1)C(=O)NCc1ccco1 (some centres not stated),i,i,nt,i,i,nt,nt,nt,nt
COCC1CCCCN1C(=O)c1cccc(OC2CCN(S(C)(=O)=O)CC2)c1 (configuration not stated),i,i,nt,i,i,nt,nt,nt,nt
COC(=O)/C(=C/Nc1ccc(O)cc1)[N+](=O)[O-],91,i,i,75,i,i,i,i,nt
COc1ccc(NC(=O)Nc2ccc(O)c3ccccc23)cc1,52,nt,nt,65,i,i,i,i,nt
O=c1[nH]c(Nc2ccc(F)cc2)cc2ccccc12,95,nt,i,67,i,44,91,i,i
Cc1ccc(S(=O)(=O)/N=C2\C(=O)c3ccccc3C([O-])=C2n2cc[n+](CCC(C)C)c2)cc1,57,i,i,76,i,71,68,i,i
CCOC(=O)Cc1csc(NC(=O)NC2(C(F)(F)F)Oc3ccccc3O2)n1,i,i,i,i,i,nt,nt,nt,nt
COc1ccc2c(c1)CCc1sc(NC(=O)c3ccc(C)cc3)nc1-2,i,i,i,i,i,nt,nt,nt,nt
Cc1ccc(C(=O)NNc2cc(N3CCCC3)nc(N3CCCC3)n2)cc1,97,i,i,49,i,72,89,i,i
